Experimental findings from ChEMBL document CHEMBL3232752, “Synthesis, cytotoxicity and molecular modelling studies of new phenylcinnamide derivatives as potent inhibitors of cholinesterases” (Eur J Med Chem, 2014) are described below.

For one assay, the target named is Cholinesterase (Homo sapiens, UniProt P06276). Put plainly: Inhibition of human BChE using butyrylthiocholine iodide as substrate preincubated for 10 mins before substrate addition after 15 mins by Ellman's method. Background: DTNB colorimetry detects thiols as they appear.
The next assay deals with Acetylcholinesterase (Electrophorus electricus, UniProt O42275). Put plainly: (§1) Inhibition of electric eel acetylcholinesterase using acetylthiocholine iodide as substrate preincubated for 10 mins before substrate addition after 15 mins by Ellman's method.
The subject of assay [1] is NCI-H157. Description: Antiproliferative activity against human NCI-H157 cells at 1 uM after 48 hrs by SRB assay. Format: functional. The method, boiled down:
(§2)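 H157 lung carcinoma cells were seeded at 10⁴ cells per well in 96-well plates and grown 24 h at 37 °C in 5% CO₂ to a monolayer. Compounds were added at […]. Cells were fixed, stained with 0.4% w/v sulforhodamine B in 1% acetic acid for 30 min at room temperature, rinsed in acetic acid, and the dye dissolved in 10 mM Tris base for 10 min.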

The target of assay [2] is Acetylcholinesterase (Electrophorus electricus) (UniProt O42275). The assay is described as §1. On the set-up: concentration or dose not given beside the values.
Assay [3] relates to NCI-H157. Description: Antiproliferative activity against human NCI-H157 cells at 100 uM after 48 hrs by SRB assay. Format: functional. Put shortly:
as §2

Chain of Cholinesterase (P06276 whole entry): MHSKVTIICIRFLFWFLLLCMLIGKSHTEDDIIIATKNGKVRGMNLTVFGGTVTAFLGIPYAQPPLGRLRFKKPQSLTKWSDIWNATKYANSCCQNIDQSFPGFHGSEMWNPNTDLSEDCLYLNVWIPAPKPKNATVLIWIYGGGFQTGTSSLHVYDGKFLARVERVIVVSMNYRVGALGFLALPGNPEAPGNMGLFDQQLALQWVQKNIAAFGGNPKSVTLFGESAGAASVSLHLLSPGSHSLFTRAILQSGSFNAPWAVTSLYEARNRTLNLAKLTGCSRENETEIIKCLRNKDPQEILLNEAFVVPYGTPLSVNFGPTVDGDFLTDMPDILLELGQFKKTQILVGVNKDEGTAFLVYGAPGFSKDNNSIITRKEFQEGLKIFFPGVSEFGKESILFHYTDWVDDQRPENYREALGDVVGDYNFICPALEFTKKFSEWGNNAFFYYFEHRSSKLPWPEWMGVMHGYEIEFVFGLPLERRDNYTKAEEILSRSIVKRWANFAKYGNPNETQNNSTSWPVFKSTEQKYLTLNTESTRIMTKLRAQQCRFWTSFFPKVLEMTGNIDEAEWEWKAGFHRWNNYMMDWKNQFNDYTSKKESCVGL
Chain of Acetylcholinesterase (O42275 whole entry): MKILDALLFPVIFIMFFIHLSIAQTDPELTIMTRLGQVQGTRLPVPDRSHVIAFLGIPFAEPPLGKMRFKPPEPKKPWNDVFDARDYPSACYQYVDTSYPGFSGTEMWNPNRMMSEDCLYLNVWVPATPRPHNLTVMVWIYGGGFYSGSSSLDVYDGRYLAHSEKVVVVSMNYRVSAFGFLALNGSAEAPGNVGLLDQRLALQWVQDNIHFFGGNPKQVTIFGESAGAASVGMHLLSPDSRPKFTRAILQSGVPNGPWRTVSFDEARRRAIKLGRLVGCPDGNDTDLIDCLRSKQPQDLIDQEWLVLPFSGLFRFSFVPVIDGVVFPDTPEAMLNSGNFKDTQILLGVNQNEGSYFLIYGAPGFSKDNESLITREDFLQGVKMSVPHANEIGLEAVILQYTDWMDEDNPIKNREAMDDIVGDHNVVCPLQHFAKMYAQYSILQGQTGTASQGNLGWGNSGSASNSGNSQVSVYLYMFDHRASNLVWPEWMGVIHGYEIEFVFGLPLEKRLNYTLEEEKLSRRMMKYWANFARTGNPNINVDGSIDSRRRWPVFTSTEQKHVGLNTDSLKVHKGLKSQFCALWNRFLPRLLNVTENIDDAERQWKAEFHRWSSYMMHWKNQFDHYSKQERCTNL
Chain of Acetylcholinesterase (Electrophorus electricus) (O42275 24-633 limits assumed): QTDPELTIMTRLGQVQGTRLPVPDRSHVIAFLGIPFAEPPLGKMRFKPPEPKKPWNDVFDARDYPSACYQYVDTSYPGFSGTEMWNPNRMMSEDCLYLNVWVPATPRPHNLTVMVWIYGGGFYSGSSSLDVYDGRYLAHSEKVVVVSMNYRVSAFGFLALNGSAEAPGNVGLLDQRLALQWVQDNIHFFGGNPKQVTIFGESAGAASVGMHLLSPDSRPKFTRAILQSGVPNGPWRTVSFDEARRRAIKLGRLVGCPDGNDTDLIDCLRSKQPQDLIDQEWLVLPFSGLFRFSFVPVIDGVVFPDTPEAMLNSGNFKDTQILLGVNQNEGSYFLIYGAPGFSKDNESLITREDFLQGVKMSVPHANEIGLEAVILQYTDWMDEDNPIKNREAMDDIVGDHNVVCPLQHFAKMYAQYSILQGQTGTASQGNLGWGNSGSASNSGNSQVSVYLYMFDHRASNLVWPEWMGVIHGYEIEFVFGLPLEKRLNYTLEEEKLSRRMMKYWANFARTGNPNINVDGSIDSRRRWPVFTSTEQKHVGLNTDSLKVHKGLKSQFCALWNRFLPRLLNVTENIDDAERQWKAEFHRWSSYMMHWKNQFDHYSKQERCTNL

One may read the IC50 as the point on the concentration scale where inhibition reaches its midpoint. `CN(C)C(=O)Oc1cccc([N+](C)(C)C)c1` [NEOSTIGMINE]: the values for the IC50 against Cholinesterase and against Acetylcholinesterase were 49.1 µM and 22 µM, respectively.
Usually inhibition stands for the drop in the measured response relative to a control, in per cent. Take `COc1cc(NC(=O)/C=C/c2cc(O)ccc2O)cc(OC)c1OC`: the Activity with NCI-H157 [1] was found to be 60%. Also, the inhibition is 36.2% on Cholinesterase and 30.3% in assay [2].
Turning to `COc1cc(NC(=O)/C=C/c2c(Cl)cccc2[N+](=O)[O-])cc(OC)c1OC`, in assay [2], the inhibition amounted to 34.2%.
Turning to `COc1cc(NC(=O)/C=C/c2c(O)cccc2[N+](=O)[O-])cc(OC)c1OC`, the inhibition on Cholinesterase stood at 35.4%. Moreover, the IC50 at Acetylcholinesterase is 12.8 µM.
Turning to `COc1cc(NC(=O)/C=C/c2cccc(O)c2O)cc(OC)c1OC`, the inhibition against Cholinesterase was found to be 41.2%; in assay [2], 31.2%.
Compound `COc1cc(NC(=O)/C=C/c2ccc(OCc3ccccc3)cc2)cc(OC)c1OC` had an inhibition at Cholinesterase of 33.5%. The compound further had an IC50 against Acetylcholinesterase of 3.72 µM.
The compound `COc1cc(NC(=O)/C=C/c2c(F)cccc2Cl)cc(OC)c1OC` displayed an Activity in the assay with NCI-H157 [1] of 66%. Moreover, the IC50 against Cholinesterase amounted to 1.32 µM. The same compound showed an inhibition in assay [2] of 34.1%.
The compound `COc1cc(/C=C/C(=O)Nc2cc(OC)c(OC)c(OC)c2)ccc1OC(C)=O` gave an inhibition on Cholinesterase of 31.1%. The same compound yielded an IC50 on Acetylcholinesterase of 4.98 µM.
For the compound `COc1cc(NC(=O)/C=C/c2ccc(O)cc2O)cc(OC)c1OC`, the inhibition on Cholinesterase was 18.2%; in assay [2], 36.6%.
`COc1cccc(/C=C/C(=O)Nc2cc(OC)c(OC)c(OC)c2)c1` yielded an inhibition against Cholinesterase of 41.8%. On Acetylcholinesterase, this compound gave a half-maximal inhibitory concentration (IC50) of 12.9 µM.
In turn, `COc1cc(/C=C/C(=O)Nc2cc(OC)c(OC)c(OC)c2)ccc1OCc1ccccc1` came in with an inhibition on Cholinesterase of 32.8%. For the same compound, the IC50 against Acetylcholinesterase is 12.6 µM.
With `COc1ccc(/C=C/C(=O)Nc2cc(OC)c(OC)c(OC)c2)cc1O`, the concentration for half-maximal inhibition (IC50) on Cholinesterase worked out at 7.65 µM; at Acetylcholinesterase it was 4.22 µM.
`COc1cc(NC(=O)/C=C/c2ccc(OC(C)=O)cc2)cc(OC)c1OC`: the values for the inhibition (on Cholinesterase; in assay [2]) were 37.4% and 36.5%, respectively.
In the case of `CC[C@]1(O)C[C@H]2CN(CCc3c([nH]c4ccccc34)[C@@](C(=O)OC)(c3cc4c(cc3OC)N(C=O)[C@H]3[C@@](O)(C(=O)OC)[C@H](OC(C)=O)[C@]5(CC)C=CCN6CC[C@]43[C@@H]65)C2)C1` [VINCRISTINE], the Activity in the assay with NCI-H157 [3] was found to be 46%.
Turning to `COc1cc(NC(=O)/C=C/c2ccc(NOC(C)=O)cc2)cc(OC)c1OC`, the IC50 on Cholinesterase is 3.85 µM; against Acetylcholinesterase, 12.5 µM.
The corresponding values for `COc1cccc(/C=C/C(=O)Nc2cc(OC)c(OC)c(OC)c2)c1O` are 5.19 µM and 6.22 µM.
On to `COc1cc(NC(=O)/C=C/c2ccccc2OCc2ccccc2)cc(OC)c1OC`, for which the inhibition at Cholinesterase was 32.1%. Moreover, at Acetylcholinesterase, 0.29 µM corresponded to half-maximal inhibition (IC50).
Regarding `COc1cc(NC(=O)/C=C/c2cccc(OCc3ccccc3)c2)cc(OC)c1OC`, the IC50 against Cholinesterase stood at 3.93 µM; on Acetylcholinesterase it was 6.52 µM.
`C=CCOc1ccccc1/C=C/C(=O)Nc1cc(OC)c(OC)c(OC)c1`: at Cholinesterase, the inhibition was 24.8%. The same compound yielded an IC50 on Acetylcholinesterase of 1.41 µM.
On to `COc1cc(NC(=O)/C=C/c2ccc(O)c(O)c2)cc(OC)c1OC`, for which the inhibition against Cholinesterase worked out at 34.6%; in assay [2] it was 36.4%.
In the case of `COc1cc(NC(=O)/C=C/c2cccc(OC(C)=O)c2)cc(OC)c1OC`, the IC50 on Cholinesterase came to 1.25 µM. In assay [2], this compound yielded an inhibition of 29.2%.
At Cholinesterase, `COc1cc(NC(=O)/C=C/c2ccc(Cl)cc2)cc(OC)c1OC` registered an inhibition of 25.7%. At Acetylcholinesterase, this compound yielded an IC50 of 31.2 µM.
The compound `COc1cc(NC(=O)/C=C/c2ccc(OCc3ccccc3)cc2O)cc(OC)c1OC` displayed an inhibition on Cholinesterase of 27.2%. The compound further yielded an IC50 against Acetylcholinesterase of 1.59 µM.
Regarding `COc1ccc(/C=C/C(=O)Nc2cc(OC)c(OC)c(OC)c2)cc1[N+](=O)[O-]`, the Activity with NCI-H157 [1] was 66%. In addition, the inhibition against Cholinesterase amounted to 28.1%. The same compound showed a half-maximal inhibitory concentration (IC50) on Acetylcholinesterase of 6.69 µM.
In turn, `COc1ccc(/C=C/C(=O)Nc2cc(OC)c(OC)c(OC)c2)cc1OCc1ccccc1` came in with an Activity in the assay with NCI-H157 [1] of 61%. Moreover, the inhibition against Cholinesterase amounted to 31.1%. For the same compound, half-maximal inhibition on Acetylcholinesterase (IC50) required 6.02 µM.
In the case of `COc1cc(NC(=O)/C=C/c2cccc([N+](=O)[O-])c2)cc(OC)c1OC`, the inhibition on Cholinesterase is 26.2%. Moreover, on Acetylcholinesterase, half-maximal inhibition (IC50) was put at 3.24 µM.
Regarding `C=CCOc1ccc(/C=C/C(=O)Nc2cc(OC)c(OC)c(OC)c2)cc1`, the inhibition against Cholinesterase was determined as 32.6%; in assay [2], 33.6%.
